How the values were obtained:
[1] = species on record: Mus musculus; assay: Percentage analgesic efficacy when compared to morphine; assay type: functional; parameters: concentration or dose not given beside the values
Method in brief: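 Male Swiss albino mice, hot-plate test, paw-licking latency; pretest 12–18 s required, cutoff 45 s. Icv injection of 5 μL under brief anaesthesia, in saline or H2O/DMSO 2:1, at maximal soluble dose. Latency read before and every 15 min after dosing. Efficacy = (peak latency − pretest) as % of the same value for morphine 10 μg/mouse icv; non-significant effects scored 0.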

[2] = system: Mus musculus; assay: Analgesic activity was evaluated in mouse hotplate test; expressed as licking latency after 45 min of treatment at a dose of 10 ug intracerebroventricularly; assay type: functional
Method in brief: (§1)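 Male Swiss albino mice (23-30 g); icv injection of 5 μL (saline or H2O/DMSO 2:1) under brief anaesthesia. Paw-licking latency (s) on hot plate read before injection and every 15 min up to 60 min. Mice with pretest latency below 12 or over 18 s excluded; cutoff 45 s. Statistics against saline- or vehicle-treated controls.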

[3] = system: Mus musculus; assay: Analgesic activity was evaluated in mouse hotplate test; expressed as licking latency after 15 min of treatment at a dose of 10 ug intracerebroventricularly; assay type: functional; method in brief: as §1
[4] = system: Mus musculus; assay: Analgesic activity was evaluated in mouse hotplate test; expressed as licking latency after 30 min of treatment at a dose of 10 ug intracerebroventricularly; assay type: functional; method in brief: as §1
[5] = system: Mus musculus; assay: Analgesic activity was evaluated in mouse hotplate test; expressed as licking latency after 30 min of treatment at a dose of 20 ug intracerebroventricularly; assay type: functional; method in brief: as §1
[6] = system: Mus musculus; assay: Analgesic activity was evaluated in mouse hotplate test; expressed as licking latency after 45 min of treatment at a dose of 20 ug intracerebroventricularly; assay type: functional; method in brief: as §1
[7] = system: Mus musculus; assay: Analgesic activity was evaluated in mouse hotplate test; expressed as licking latency after 15 min of treatment at a dose of 20 ug intracerebroventricularly; assay type: functional; method in brief: as §1
[8] = system: Mus musculus; assay: Analgesic activity was evaluated in mouse hotplate test; expressed as licking latency after 45 min of treatment at a dose of 50 ug intracerebroventricularly; assay type: functional; method in brief: as §1
[9] = system: Rattus norvegicus; assay: Antihyperalgesic activity was evaluated in rat (sn) paw pressure test after 30 min at a dose of 50 ug intracerebroventricularly
[10] = biological target: Voltage-dependent N-type calcium channel subunit alpha-1B (Rattus norvegicus) (UniProt Q02294); assay: In vitro antagonism of N-type calcium channels expressed in PC12 cells was determined as the increase in intracellular calcium influx
[11] = system: Mus musculus; assay: Analgesic activity was evaluated in mouse hotplate test; expressed as licking latency after 30 min of treatment at a dose of 50 ug intracerebroventricularly; assay type: functional; method in brief: as §1
[12] = system: Rattus norvegicus; assay: Antihyperalgesic activity was evaluated in rat (dx) paw pressure test after 60 min at a dose of 50 ug intracerebroventricularly
[13] = system: Rattus norvegicus; assay: Antihyperalgesic activity was evaluated in rat (dx) paw pressure test after 30 min at a dose of 50 ug intracerebroventricularly
[14] = system: Rattus norvegicus; assay: Antihyperalgesic activity was evaluated in rat (sn) paw pressure test after 60 min at a dose of 50 ug intracerebroventricularly
[15] = system: Rattus norvegicus; assay: Antihyperalgesic activity was evaluated in rat (sn) paw pressure test after 45 min at a dose of 50 ug intracerebroventricularly
[16] = system: Mus musculus; assay: Analgesic activity was evaluated in mouse hotplate test; expressed as licking latency after 15 min of treatment at a dose of 50 ug intracerebroventricularly; assay type: functional; method in brief: as §1
[17] = system: Rattus norvegicus; assay: Antihyperalgesic activity was evaluated in rat (dx) paw pressure test after 45 min at a dose of 50 ug intracerebroventricularly
[18] = biological target: Voltage-dependent N-type calcium channel subunit alpha-1B (Rattus norvegicus) (UniProt Q02294); assay: In vitro antagonism of N-type calcium channels expressed in PC12 cells was determined as the increase in intracellular calcium influx in the presence of 10 uM nifedipine
[19] = system: Mus musculus; assay: Analgesic activity was evaluated in mouse hotplate test; expressed as licking latency after 45 min of treatment at a dose of 40 ug intracerebroventricularly; assay type: functional; method in brief: as §1
[20] = system: Mus musculus; assay: Analgesic activity was evaluated in mouse hotplate test; expressed as licking latency after 15 min of treatment at a dose of 40 ug intracerebroventricularly; assay type: functional; method in brief: as §1
[21] = system: Mus musculus; assay: Analgesic activity was evaluated in mouse hotplate test; expressed as licking latency after 30 min of treatment at a dose of 40 ug intracerebroventricularly; assay type: functional; method in brief: as §1
[22] = system: Rattus norvegicus; assay: Antihyperalgesic activity was evaluated in rat (sn) paw pressure test after 30 min at a dose of 30 ug intracerebroventricularly
[23] = system: Rattus norvegicus; assay: Antihyperalgesic activity was evaluated in rat (sn) paw pressure test after 60 min at a dose of 30 ug intracerebroventricularly
[24] = system: Mus musculus; assay: Analgesic activity was evaluated in mouse hotplate test; expressed as licking latency after 45 min of treatment at a dose of 30 ug intracerebroventricularly; assay type: functional; method in brief: as §1
[25] = system: Rattus norvegicus; assay: Antihyperalgesic activity was evaluated in rat (dx) paw pressure test after 30 min at a dose of 30 ug intracerebroventricularly
[26] = system: Mus musculus; assay: Analgesic activity was evaluated in mouse hotplate test; expressed as licking latency after 15 min of treatment at a dose of 30 ug intracerebroventricularly; assay type: functional; method in brief: as §1
[27] = system: Rattus norvegicus; assay: Antihyperalgesic activity was evaluated in rat (sn) paw pressure test after 45 min at a dose of 30 ug intracerebroventricularly
[28] = system: Mus musculus; assay: Analgesic activity was evaluated in mouse hotplate test; expressed as licking latency after 30 min of treatment at a dose of 30 ug intracerebroventricularly; assay type: functional; method in brief: as §1
[29] = system: Rattus norvegicus; assay: Antihyperalgesic activity was evaluated in rat (dx) paw pressure test after 60 min at a dose of 30 ug intracerebroventricularly
[30] = system: Rattus norvegicus; assay: Antihyperalgesic activity was evaluated in rat (dx) paw pressure test after 45 min at a dose of 30 ug intracerebroventricularly
[31] = system: Mus musculus; assay: Analgesic activity was evaluated in mouse hotplate test; expressed as licking latency after 30 min of treatment at a dose of 15 ug intracerebroventricularly; assay type: functional; method in brief: as §1
[32] = system: Mus musculus; assay: Analgesic activity was evaluated in mouse hotplate test; expressed as licking latency after 45 min of treatment at a dose of 15 ug intracerebroventricularly; assay type: functional; method in brief: as §1
[33] = system: Mus musculus; assay: Analgesic activity was evaluated in mouse hotplate test; expressed as licking latency after 15 min of treatment at a dose of 15 ug intracerebroventricularly; assay type: functional; method in brief: as §1
[34] = system: Mus musculus; assay: Analgesic activity was evaluated in mouse hotplate test; expressed as licking latency after 30 min of treatment at a dose of 25 ug intracerebroventricularly; assay type: functional; method in brief: as §1
[35] = system: Mus musculus; assay: Analgesic activity was evaluated in mouse hotplate test; expressed as licking latency after 45 min of treatment at a dose of 25 ug intracerebroventricularly; assay type: functional; method in brief: as §1
[36] = system: Mus musculus; assay: Analgesic activity was evaluated in mouse hotplate test; expressed as licking latency after 15 min of treatment at a dose of 25 ug intracerebroventricularly; assay type: functional; method in brief: as §1

Voltage-dependent N-type calcium channel subunit alpha-1B (Rattus norvegicus), sequence (Q02294 whole entry, looked up): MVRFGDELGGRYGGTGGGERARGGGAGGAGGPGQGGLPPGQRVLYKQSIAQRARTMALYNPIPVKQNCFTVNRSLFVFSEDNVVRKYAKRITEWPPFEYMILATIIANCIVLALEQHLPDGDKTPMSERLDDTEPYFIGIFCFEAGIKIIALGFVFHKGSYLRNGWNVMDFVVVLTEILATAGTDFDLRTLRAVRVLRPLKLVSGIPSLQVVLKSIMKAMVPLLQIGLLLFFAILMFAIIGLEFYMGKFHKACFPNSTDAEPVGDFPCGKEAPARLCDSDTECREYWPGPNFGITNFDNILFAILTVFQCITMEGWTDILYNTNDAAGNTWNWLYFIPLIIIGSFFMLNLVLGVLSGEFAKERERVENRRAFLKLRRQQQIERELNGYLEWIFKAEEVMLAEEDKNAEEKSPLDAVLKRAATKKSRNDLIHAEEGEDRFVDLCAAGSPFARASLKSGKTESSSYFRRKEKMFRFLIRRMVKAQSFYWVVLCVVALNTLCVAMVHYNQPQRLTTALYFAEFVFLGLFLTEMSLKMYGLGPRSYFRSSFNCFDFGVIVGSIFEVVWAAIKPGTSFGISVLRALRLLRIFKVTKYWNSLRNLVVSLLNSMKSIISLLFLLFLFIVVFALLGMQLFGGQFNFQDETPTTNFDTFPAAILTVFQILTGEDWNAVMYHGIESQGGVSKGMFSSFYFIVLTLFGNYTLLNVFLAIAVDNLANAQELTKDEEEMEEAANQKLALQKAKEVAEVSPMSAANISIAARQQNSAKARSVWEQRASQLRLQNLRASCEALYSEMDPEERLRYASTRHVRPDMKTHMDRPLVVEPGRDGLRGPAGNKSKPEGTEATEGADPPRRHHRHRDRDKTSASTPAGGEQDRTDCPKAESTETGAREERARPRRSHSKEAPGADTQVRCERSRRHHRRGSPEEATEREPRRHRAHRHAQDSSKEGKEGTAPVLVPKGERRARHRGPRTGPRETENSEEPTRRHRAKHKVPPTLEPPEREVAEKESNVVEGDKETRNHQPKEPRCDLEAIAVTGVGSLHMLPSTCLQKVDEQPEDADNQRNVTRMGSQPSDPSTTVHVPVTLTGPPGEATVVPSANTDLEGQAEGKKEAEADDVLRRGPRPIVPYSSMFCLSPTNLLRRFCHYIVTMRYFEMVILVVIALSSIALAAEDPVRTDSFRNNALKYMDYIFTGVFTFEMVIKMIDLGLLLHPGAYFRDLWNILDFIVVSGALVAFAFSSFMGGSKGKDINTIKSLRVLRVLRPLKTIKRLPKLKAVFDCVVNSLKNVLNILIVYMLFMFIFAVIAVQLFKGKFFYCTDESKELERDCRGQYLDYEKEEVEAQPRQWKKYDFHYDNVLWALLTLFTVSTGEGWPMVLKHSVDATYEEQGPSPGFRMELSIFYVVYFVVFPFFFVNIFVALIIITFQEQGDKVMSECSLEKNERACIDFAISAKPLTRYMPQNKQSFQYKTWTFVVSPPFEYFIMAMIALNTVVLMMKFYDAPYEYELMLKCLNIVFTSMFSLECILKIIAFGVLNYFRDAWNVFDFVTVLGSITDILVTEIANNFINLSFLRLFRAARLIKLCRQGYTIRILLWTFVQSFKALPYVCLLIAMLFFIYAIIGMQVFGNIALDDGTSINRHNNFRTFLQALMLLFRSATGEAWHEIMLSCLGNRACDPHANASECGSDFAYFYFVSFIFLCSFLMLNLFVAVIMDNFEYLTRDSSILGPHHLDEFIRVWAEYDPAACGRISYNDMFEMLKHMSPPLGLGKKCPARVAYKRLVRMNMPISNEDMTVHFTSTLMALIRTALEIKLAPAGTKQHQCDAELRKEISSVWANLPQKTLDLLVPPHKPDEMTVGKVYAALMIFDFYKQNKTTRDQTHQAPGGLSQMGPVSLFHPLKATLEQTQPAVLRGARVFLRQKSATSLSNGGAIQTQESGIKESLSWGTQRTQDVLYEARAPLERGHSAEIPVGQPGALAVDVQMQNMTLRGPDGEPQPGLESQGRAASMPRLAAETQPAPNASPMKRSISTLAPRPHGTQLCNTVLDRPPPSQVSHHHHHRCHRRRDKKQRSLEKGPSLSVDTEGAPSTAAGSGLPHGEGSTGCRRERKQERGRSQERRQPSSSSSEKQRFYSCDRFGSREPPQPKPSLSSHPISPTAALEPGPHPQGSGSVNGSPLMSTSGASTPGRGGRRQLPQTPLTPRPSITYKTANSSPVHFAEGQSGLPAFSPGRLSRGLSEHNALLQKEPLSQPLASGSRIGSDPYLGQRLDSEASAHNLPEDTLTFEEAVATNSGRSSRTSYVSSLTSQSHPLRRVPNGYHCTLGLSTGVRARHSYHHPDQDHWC

## COc1ccc(CCNC2CCN(C(=O)CCC(C#N)(c3ccc(OC)c(OC)c3)C(C)C)CC2)cc1OC.O=C(O)C(=O)O (stereo not drawn)
[1]
  Efficacy: 0%
[2]
  Latency: 17.3 s
[3]
  Latency: 16.5 s
[4]
  Latency: 18.8 s

## O=C(CCC(c1ccc(F)cc1)c1ccc(F)cc1)NC1CCNCC1.O=C(O)C(=O)O
[5]
  Latency: 16.7 s
[1]
  Efficacy: 64%
[6]
  Latency: 17.1 s
[7]
  Latency: 21.8 s

## COc1ccc(C(C#N)(CCCN2CCC(NCCOc3ccccc3)CC2)C(C)C)cc1OC.O=C(O)C(=O)O (stereo not drawn)
[1]
  Efficacy: 61%
[8]
  Latency: 18.9 s
[9]
  Activity: 59.5 g
[10]
  IC50: 700 nM
[11]
  Latency: 20.8 s
[12]
  Activity: 54.8 g
[13]
  Activity: 61.7 g
[14]
  Activity: 60.6 g
[15]
  Activity: 64.7 g
[16]
  Latency: 22.3 s
[17]
  Activity: 58.3 g
[18]
  IC50: 400 nM

## COc1ccc(CCNC2CCN(CCCC(C#N)(c3ccccc3)C(C)C)CC2)cc1OC.O=C(O)C(=O)O (stereo not drawn)
[1]
  Efficacy: 0%
[2]
  Latency: 17.5 s
[3]
  Latency: 16.6 s
[4]
  Latency: 18.1 s

## COc1ccc(C(C#N)(CCC(=O)N2CCC(NCCOc3ccccc3)CC2)C(C)C)cc1OC.O=C(O)C(=O)O (stereo not drawn)
[1]
  Efficacy: 0%
[2]
  Latency: 13.8 s
[3]
  Latency: 15.7 s
[4]
  Latency: 18.5 s

## COc1ccc(CCNC2CCN(CCCC(C#N)(c3ccc(OC)c(OC)c3)C(C)C)CC2)cc1OC.O=C(O)C(=O)O (stereo not drawn)
[1]
  Efficacy: 0%
[2]
  Latency: 17.6 s
[3]
  Latency: 17.2 s
[4]
  Latency: 18.3 s

## COc1ccc(CCNC2CCN(CCCC(c3ccc(F)cc3)c3ccc(F)cc3)CC2)cc1OC.Cl
[1]
  Efficacy: 51%
[2]
  Latency: 16.6 s
[3]
  Latency: 21.5 s
[4]
  Latency: 16.3 s

## COc1ccc(CCNC2CCN(Cc3ccccc3)CC2)cc1OC.Cl
[1]
  Efficacy: 0%
[8]
  Latency: 15.3 s
[11]
  Latency: 16.7 s
[16]
  Latency: 15.5 s

## CC(C)CC(N)C(=O)NC1CCN(C(=O)CCC(c2ccc(F)cc2)c2ccc(F)cc2)CC1.Cl (stereo not drawn)
[1]
  Efficacy: 71%
[9]
  Activity: 55.9 g
[19]
  Latency: 16.6 s
[12]
  Activity: 55.8 g
[13]
  Activity: 62.5 g
[14]
  Activity: 63.2 g
[20]
  Latency: 23.2 s
[15]
  Activity: 61.3 g
[17]
  Activity: 60.3 g
[21]
  Latency: 22.6 s

## COc1ccc(C(C#N)(CCCNC2CCN(CCOc3ccccc3)CC2)C(C)C)cc1OC.Cl (stereo not drawn)
[22]
  Activity: 57.3 g
[23]
  Activity: 59.4 g
[24]
  Latency: 15.2 s
[1]
  Efficacy: 59%
[25]
  Activity: 33.4 g
[10]
  IC50: 3800 nM
[26]
  Latency: 22.6 s
[27]
  Activity: 55.6 g
[28]
  Latency: 16.5 s
[29]
  Activity: 40.5 g
[30]
  Activity: 38.6 g
[18]
  IC50: 3100 nM

## CCCCNC1CCN(CCCC(C#N)(c2ccc(OC)c(OC)c2)C(C)C)CC1.Cl (stereo not drawn)
[22]
  Activity: 59.1 g
[23]
  Activity: 59.2 g
[24]
  Latency: 18.7 s
[1]
  Efficacy: 59%
[25]
  Activity: 47.3 g
[26]
  Latency: 23.1 s
[27]
  Activity: 57.3 g
[28]
  Latency: 21.3 s
[29]
  Activity: 38.6 g
[30]
  Activity: 43.5 g

## CCCCNC1CCN(C(=O)CCC(C#N)(c2ccc(OC)c(OC)c2)C(C)C)CC1.Cl (stereo not drawn)
[22]
  Activity: 65 g
[23]
  Activity: 59.3 g
[24]
  Latency: 17 s
[1]
  Efficacy: 0%
[25]
  Activity: 28.4 g
[26]
  Latency: 18.7 s
[27]
  Activity: 56.9 g
[28]
  Latency: 17.4 s
[29]
  Activity: 32 g
[30]
  Activity: 26.7 g

## COc1ccc(CCN2CCC(NCCCC(C#N)(c3ccc(OC)c(OC)c3)C(C)C)CC2)cc1OC.Cl (stereo not drawn)
[1]
  Efficacy: 0%
[31]
  Latency: 18.3 s
[32]
  Latency: 15.4 s
[33]
  Latency: 17.7 s

## COc1ccc(C(C#N)(CCCNC2CCN(C/C=C/c3ccccc3)CC2)C(C)C)cc1OC.Cl (stereo not drawn)
[5]
  Latency: 20.2 s
[1]
  Efficacy: 69%
[6]
  Latency: 16.2 s
[7]
  Latency: 24.3 s

## CCCCN1CCC(NCCCC(C#N)(c2ccc(OC)c(OC)c2)C(C)C)CC1.Cl (stereo not drawn)
[34]
  Latency: 21.6 s
[1]
  Efficacy: 47%
[35]
  Latency: 19 s
[36]
  Latency: 20.5 s

## Cl.O=C(CCC(c1ccc(F)cc1)c1ccc(F)cc1)NC1CCN(CCO)CC1
[1]
  Efficacy: 0%
[31]
  Latency: 16.8 s
[32]
  Latency: 17.3 s
[33]
  Latency: 16.9 s
